# ChEMBL document CHEMBL1149323, “Synthesis and evaluation of dihydropyrroloquinolines that selectively antagonize P-glycoprotein” (J Med Chem, 2004)
# Tests used:
# [1] = Reversal index is the ratio of IC50 in the absence of modulator to that of presence of modulator when combined with vinblastine (nM) in MCF-7 cell line; assay type: functional, MCF7
# Procedure, shortened: (§1)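 Cells treated in triplicate for 48 h with graded cytotoxic drug, with or without modulator. Survival quantified by sulforhodamine B absorbance at 570 nm. IC50 of the cytotoxic drug derived with and without modulator; reversal index = IC50 without modulator / IC50 with modulator.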
# [2] = Reversal index is the ratio of IC50 in the absence of modulator to that of presence of modulator when combined with cisplatin (uM) in MCF-7/VP cell line; assay type: functional; procedure, shortened: as §1
# [3] = Reversal index is the ratio of IC50 in the absence of modulator to that of presence of modulator when combined with vinblastine (nM) in P388/ADR cell line; assay type: functional; procedure, shortened: as §1
# [4] = biological target: ATP-dependent translocase ABCB1 (Homo sapiens, UniProt P08183); assay: Compound was evaluated for broad range of antagonistic activity against P-glycoprotein (Pgp) value expressed as IC20; assay type: functional
# Sequence of ATP-dependent translocase ABCB1 (P08183 whole entry): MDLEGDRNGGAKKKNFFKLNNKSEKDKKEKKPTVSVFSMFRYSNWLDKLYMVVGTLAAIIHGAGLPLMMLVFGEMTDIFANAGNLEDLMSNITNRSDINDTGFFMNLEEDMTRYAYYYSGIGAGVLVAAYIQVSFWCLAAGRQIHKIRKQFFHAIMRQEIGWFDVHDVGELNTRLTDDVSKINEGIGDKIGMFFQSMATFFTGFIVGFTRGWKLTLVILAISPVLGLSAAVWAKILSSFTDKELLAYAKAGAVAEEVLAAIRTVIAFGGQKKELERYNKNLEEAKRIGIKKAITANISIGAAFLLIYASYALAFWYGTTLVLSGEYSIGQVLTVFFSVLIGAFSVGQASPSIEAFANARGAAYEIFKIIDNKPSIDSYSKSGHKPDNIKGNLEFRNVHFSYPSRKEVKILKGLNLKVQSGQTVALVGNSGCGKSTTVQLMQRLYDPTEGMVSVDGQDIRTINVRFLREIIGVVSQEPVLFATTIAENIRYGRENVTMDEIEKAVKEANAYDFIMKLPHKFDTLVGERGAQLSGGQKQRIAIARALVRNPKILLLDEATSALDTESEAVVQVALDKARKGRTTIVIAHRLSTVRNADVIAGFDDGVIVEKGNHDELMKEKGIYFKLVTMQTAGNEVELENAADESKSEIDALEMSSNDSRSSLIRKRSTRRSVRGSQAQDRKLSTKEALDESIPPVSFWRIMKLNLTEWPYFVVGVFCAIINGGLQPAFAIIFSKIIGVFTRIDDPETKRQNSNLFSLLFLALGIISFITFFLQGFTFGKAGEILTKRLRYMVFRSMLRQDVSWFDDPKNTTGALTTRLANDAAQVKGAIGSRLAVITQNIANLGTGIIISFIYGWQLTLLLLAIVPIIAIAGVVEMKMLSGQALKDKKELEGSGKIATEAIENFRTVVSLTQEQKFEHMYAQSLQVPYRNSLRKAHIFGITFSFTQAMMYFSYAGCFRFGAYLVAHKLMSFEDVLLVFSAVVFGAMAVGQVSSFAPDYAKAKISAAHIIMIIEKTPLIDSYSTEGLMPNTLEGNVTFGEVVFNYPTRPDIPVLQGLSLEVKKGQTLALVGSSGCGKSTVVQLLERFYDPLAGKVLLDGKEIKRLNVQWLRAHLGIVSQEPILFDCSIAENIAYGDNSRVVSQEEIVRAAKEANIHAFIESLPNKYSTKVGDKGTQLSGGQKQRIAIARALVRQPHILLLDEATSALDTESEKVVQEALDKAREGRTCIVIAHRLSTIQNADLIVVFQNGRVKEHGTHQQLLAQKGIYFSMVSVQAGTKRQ
# MCF-7 (Homo sapiens) = assay: Toxicity against MCF-7 cells
# [5] = Reversal index is the ratio of IC50 in the absence of modulator to that of presence of modulator when combined with vinblastine (nM) in MCF-7/VP cell line; assay type: functional; procedure, shortened: as §1
# Mus musculus [6] = assay: The second majority of the volume of distribution after intraperitoneal administration of 100 mg/kg in mice; assay type: ADME, organism-based; set-up: dose 100 mg/kg, route intraperitoneal; conditions: in vivo, ip
# Procedure, shortened: (§2)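 Female Swiss-Webster mice, 6–8 weeks old, given 100 mg/kg PGP-4008·HCl intraperitoneally. Blood taken by intracardiac puncture under anesthesia at 1–240 min, three animals per time point. Samples precipitated with ice-cold acetonitrile with 2-naphthol internal standard, then HPLC read at 254 nm against a standard curve. Two-compartment model fit.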
# Mus musculus [7] = assay: In vivo tumor growth inhibition in mice when administered […] at a day 9; assay type: functional
# Procedure, shortened: (§3)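 Balb/c female mice, 6–8 weeks old, with 10^6 JC murine mammary adenocarcinoma cells injected subcutaneously in the right hind quarter. Treatment began once tumors were palpable (day 1), five mice per group. Dosing on days 1, 5 and 9: 100 mg/kg i.p. PGP-4008·HCl with or without 5 mg/kg doxorubicin. Caliper volumes calculated as (L×W²)/2 through day 15; unpaired t-test with Welch correction.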
# [8] = Reversal index is the ratio of IC50 in the absence of modulator to that of presence of modulator when combined with vincristine (nM) in T24 cell line; assay type: functional, T-24; procedure, shortened: as §1
# Mus musculus [9] = assay: Volume of the first compartment after intraperitoneal administration of 100 mg/kg in mice; conditions: in vivo, ip
# [10] = Reversal index is the ratio of IC50 in the absence of modulator to that of presence of modulator when combined with vincristine (nM) in MCF-7 cell line; assay type: functional, MCF7; procedure, shortened: as §1
# [11] = Reversal index is the ratio of IC50 in the absence of modulator to that of presence of modulator when combined with vinblastine (nM) in NCI/ADR cell line; assay type: functional; procedure, shortened: as §1
# [12] = Reversal index is the ratio of IC50 in the absence of modulator to that of presence of modulator when combined with vincristine (nM) in MCF-7/VP cell line; assay type: functional; procedure, shortened: as §1
# [13] = Reversal index is the ratio of IC50 in the absence of modulator to that of presence of modulator when combined with vincristine (nM) in NCI/ADR cell line; assay type: functional; procedure, shortened: as §1
# [14] = Reversal index is the ratio of IC50 in the absence of modulator to that of presence of modulator when combined with cisplatin (uM) in NCI/ADR cell line; assay type: functional; procedure, shortened: as §1
# Mus musculus [15] = assay: AUMC after intraperitoneal administration of 100 mg/kg in mice; assay type: ADME, organism-based; set-up: dose 100 mg/kg, route intraperitoneal; conditions: in vivo, ip; procedure, shortened: as §2
# [16] = Maximum concentration in plasma was determined after intraperitoneal administration of 100 mg/kg in mice; assay type: ADME, organism-based; set-up: dose 100 mg/kg, route intraperitoneal; conditions: mouse, ip; procedure, shortened: as §2
# [17] = Reversal index is the ratio of IC50 in the absence of modulator to that of presence of modulator when combined with taxol (nM) in P388/ADR cell line
# [18] = Reversal index is the ratio of IC50 in the absence of modulator to that of presence of modulator when combined with vincristine (nM) in P388/ADR cell line; assay type: functional; procedure, shortened: as §1
# [19] = Reversal index is the ratio of IC50 in the absence of modulator to that of presence of modulator when combined with doxorubicin (uM) in P388/ADR cell line
# [20] = Reversal index is the ratio of IC50 in the absence of modulator to that of presence of modulator when combined with vinblastine (nM) in T24 cell line; assay type: functional, T-24; procedure, shortened: as §1
# [21] = Reversal index is the ratio of IC50 in the absence of modulator to that of presence of modulator when combined with 5-fluorouracil (uM) in P388/ADR cell line; assay type: functional; procedure, shortened: as §1
# [22] = Reversal index is the ratio of IC50 in the absence of modulator to that of presence of modulator when combined with 5-Fluorouracil (uM) in T24 cell line; assay type: functional, T-24; procedure, shortened: as §1
# [23] = Compound was evaluated for broad range of antagonistic activity against multi drug resistance-related protein (MRP) value expressed as IC20; assay type: functional; set-up: unit not given here
# [24] = Reversal index is the ratio of IC50 in the absence of modulator to that of presence of modulator when combined with taxol (nM) in MCF-7 cell line; assay type: functional, MCF7; procedure, shortened: as §1
# [25] = Plasma clearance rate after intraperitoneal administration of 100 mg/kg in mice; assay type: ADME, organism-based; set-up: dose 100 mg/kg, route intraperitoneal; conditions: mouse, ip, read-out: Clp (converted); procedure, shortened: as §2
# Mus musculus [26] = assay: In vivo tumor growth inhibition in mice when administered subcutaneously at a day 5; assay type: functional; conditions: in the assay text read “intraperitoneally” for “subcutaneously”; procedure, shortened: as §3
# [27] = Reversal index is the ratio of IC50 in the absence of modulator to that of presence of modulator when combined with cisplatin (uM) in P388/ADR cell line; assay type: functional; procedure, shortened: as §1
# [28] = Reversal index is the ratio of IC50 in the absence of modulator to that of presence of modulator when combined with taxol (nM) in MCF-7/VP cell line; assay type: functional; procedure, shortened: as §1
# Mus musculus [29] = assay: In vivo tumor growth inhibition in mice when […] at a day 15; assay type: functional; procedure, shortened: as §3
# Mus musculus [30] = assay: Volume of distribution after intraperitoneal administration of 100 mg/kg in mice; assay type: ADME, organism-based; set-up: dose 100 mg/kg, route intraperitoneal; conditions: in vivo, ip; procedure, shortened: as §2
# [31] = Reversal index is the ratio of IC50 in the absence of modulator to that of presence of modulator when combined with 5-fluorouracil (uM) in NCI/ADR cell line; assay type: functional; procedure, shortened: as §1
# [32] = Reversal index is the ratio of IC50 in the absence of modulator to that of presence of modulator when combined with taxol (nM) in T24 cell line; assay type: functional, T-24; procedure, shortened: as §1
# [33] = Reversal index is the ratio of IC50 in the absence of modulator to that of presence of modulator when combined with taxol (nM) in NCI/ADR cell line; assay type: functional; procedure, shortened: as §1
# Mus musculus [34] = assay: In vivo tumor growth inhibition in mice when administered […] at a day 12; assay type: functional; procedure, shortened: as §3
# [35] = Reversal index is the ratio of IC50 in the absence of modulator to that of presence of modulator when combined with cisplatin (uM) in T24 cell line; assay type: functional, T-24; procedure, shortened: as §1
# Mus musculus [36] = assay: In vivo tumor growth inhibition in mice when […] at a day 1; assay type: functional; procedure, shortened: as §3
# [37] = Reversal index is the ratio of IC50 in the absence of modulator to that of presence of modulator when combined with cisplatin (uM) in MCF-7 cell line; assay type: functional, MCF7; procedure, shortened: as §1
# [38] = Reversal index is the ratio of IC50 in the absence of modulator to that of presence of modulator when combined with 5-Fluorouracil (uM) in MCF-7 cell line; assay type: functional, MCF7; procedure, shortened: as §1
# [39] = Reversal index is the ratio of IC50 in the absence of modulator to that of presence of modulator when combined with 5-fluorouracil (uM) in MCF-7/VP cell line; assay type: functional; procedure, shortened: as §1
SMILES,RI [1],RI [2],RI [3],RI [5],RI [8],RI [10],RI [11],RI [12],RI [13],RI [14],RI [18],RI [19],RI [20],RI [21],RI [22],RI [24],RI [27],RI [28],RI [31],RI [32],further results
O=C(Cc1ccccc1)Nc1c2c(nc3ccccc13)N(Cc1ccccc1)CC2,1.8,0.8,63,1.3,1.5,0.9,35,1,18,1.2,30,200,3.8,0.7,2.6,0.9,1.9,0.8,1,1.2,Activity [4]: 10.7; Toxicity (MCF-7 (Homo sapiens)): 13 µM; V2 (Mus musculus [6]): 40.5 mL; Tumor volume (Mus musculus [7]): 1030 mm**3; V1 (Mus musculus [9]): 2.3 mL; AUMC (Mus musculus [15]): 9.4 µg·h²/mL; Cmax [16]: 197 µg/mL; RI [17]: 202; Activity [23]: 0.7; CL/F [25]: 1.34 mL/min; Tumor volume (Mus musculus [26]): 470 mm**3; Tumor volume (Mus musculus [29]): 2000 mm**3; Vdss (Mus musculus [30]): 43 mL; RI [33]: 70; Tumor volume (Mus musculus [34]): 1280 mm**3; RI [35]: 1.1; Tumor volume (Mus musculus [36]): 380 mm**3
COc1ccc(CCN(C)CCCC(C#N)(c2ccc(OC)c(OC)c2)C(C)C)cc1OC (configuration not stated),1.2,0.8,61,2.4,3.7,4.6,173,15,50,1.1,112,1000,2.7,0.7,1.6,1.1,2,1.1,0.9,1.6,RI [37]: 1.1; RI [38]: 0.9; RI [39]: 0.9; RI [33]: 106; RI [35]: 1
